Screens: PubChem, Broad Institute
T cruzi repl: blocks replication of Trypanosoma cruzi; hit rate 1.4% among 300,000; AID 1885; inhibition, % (test concentration not listed); T. cruzi beta-gal in NIH3T3, luminescence, 90 h;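 active means mean inhibition across valid replicates above about 55%, limit read from the data; inconclusive means mean below that limit but half or more replicates reach it; inactive means mean below it, under half of replicates reach it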;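 further: signal also drops with host cell toxicity which is not excluded here; 0% = plate median of DMSO wells and 100% = zero luminescence signal; higher percent means less beta-gal luminescence so fewer parasites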
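System: mouse NIH/3T3 fibroblasts infected with β-gal-expressing T. cruzi Tulahuen C4 / Input: NIH/3T3 cells, 5,000 per well / Buffer or medium: Low-serum DMEM with 2% FBS / Probe or stimulus: 5000 reporter trypomastigotes per well / Schedule: ≥90 h infection period, 3 h prior cell attachment / Measured by: GalScreen luminescence, 60 min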
ARNT-TACC3 inh: ARNT/TACC3 interaction disruption; Q9Y6A5; AlphaScreen His-ARNT PAS-B/GST-TACC3 binding, luminescence; TACC3 fragment carries E629A point mutation; inhibition, % at 9.99 µM; hit rate 0.66% among 390,000; AID 623870;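 active means mean inhibition of replicates at least 50% and at least half of replicates each reaching 50%; inconclusive means half or more replicates reach 50% but mean below 50%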;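 further: 0% = complete ARNT plus TACC3 wells and 100% = ARNT alone without TACC3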
AI-2 QS modul: Vibrio harveyi AI-2 quorum sensing modulation. Vibrio harveyi JMH597 AI-2 luminescence/OD600 ratio, 9 h; stronger effect = lower value; strain lacks LuxN and CqsS sensors; 0 = neutral-control median. activity change, % at 7.5 µM. hit rate 0.4% among 300,000. AID 2094; in the data active means activity change below about -75%, passing the limit was not always enough; inconclusive means no clear call, values can overlap the other calls;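 further: luminescence divided by OD600 gain over 9 h not by final OD600 alone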
HIF act: HIF pathway transcriptional activation. U2OS HRE-luciferase reporter, luminescence; normalized: DMSO 0%, desferrioxamine 100%. activation, % at 7.5 µM (by protocol). hit rate 0.32% among 300,000. AID 1910;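 active means mean activation of at least 10% of the iron chelator positive control signal, with at least half of replicates also reaching 10%; inconclusive means mean and replicate majority disagree about reaching 10%; inactive means mean and most replicates under 10%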
Starred values were filed as active, the others as inactive; ? = inconclusive; · = not tested or not shown. Only some compounds are listed: those with a hit (about 2% of all), similar ones and a draw of the others.

SMILES	T cruzi repl	ARNT-TACC3 inh	AI-2 QS modul	HIF act
Oc1[nH]c2ccc(Br)cc2c1N=NC(=S)Nc1ccc(F)cc1	59*	5	36	0
CO[C@H]1CN(C)C(=O)c2ccc(NS(=O)(=O)c3cccc(Cl)c3)cc2OC[C@@H](C)NC[C@H]1C	·	-11	·	·
CCC(=O)N1[C@H](CO)[C@H]2c3ccccc3N(C(=O)NC(C)C)C[C@H]21	·	-5	·	·
COc1ccc(N/C=C\C(=O)c2ccc3c(c2)OCO3)cc1	7	15	11	13*
Cc1ccc(S(=O)(=O)Nc2cccc3ncccc23)cc1	-17	-8	22	0
O=C(C[n+]1cc(-c2ccccc2)n2c1CCCCC2)c1ccc(Cl)cc1	38	·	11	0
CC1SC(=NC(=O)c2ccncc2)NC1=O (stereo not given)	-11	-4	7	932*
CC(=O)O/N=C1\C(=O)N(Cc2ccc(C)cc2)c2ccccc21	·	-6	·	·
COc1ccc(/C=N/NC(=O)c2cccc([N+](=O)[O-])c2)cc1OC	-5	2	22	0
C[C@@H]1CN([C@@H](C)CO)C(=O)c2cccc(NS(=O)(=O)c3ccccc3)c2O[C@H]1CN(C)C(=O)Nc1ccc(F)cc1	·	25	·	·
COCC(=O)Nc1ccc2c(c1)[C@H]1C[C@H](CC(=O)N(C)C)O[C@H](CO)[C@H]1O2	·	-4	·	·
O=C(C[C@H]1C[C@@H]2c3cc(NC(=O)C4CCC4)ccc3O[C@@H]2[C@H](CO)O1)NCCc1ccccc1	·	-3	·	·
O=C(Nc1cnn(Cc2c(Cl)cccc2Cl)c1)C(c1ccccc1)c1ccccc1	55*	5	-27	-1
CN(C)CCCN(C(=O)COc1ccc(Cl)cc1)c1nc2cc3c(cc2s1)OCO3	23	·	12	-3
CO[C@H]1CN(C)C(=O)c2ccc(NC(=O)C3CCCC3)cc2OC[C@H](C)N(CC2CC2)C[C@@H]1C	·	-2	·	·
Cc1ncc2c(n1)-c1cc(F)ccc1SC2	?	9	16	-1
CN(C)S(=O)(=O)N1CCN(CC(O)COc2ccc3cc(Br)ccc3c2)CC1 (stereo not given)	18	4	30	0
CCOC(=O)C1CCCN(Cc2ccc(O)c(OC)c2)C1 (stereo not given)	58*	-3	4	0
Fc1ccc(COc2ccc(Br)cc2CNCc2ccncc2)cc1	71*	1	34	0
C[C@H](CO)N1C[C@H](C)[C@@H](CN(C)CC2CCCC2)Oc2ncc(C#C[C@@H](C)O)cc2C1=O	·	-3	·	·
CCn1cc(/C=C(\NC(=O)c2ccc(OC)cc2)C(=O)N2CCN(C)CC2)c2ccccc21	-1	48*	25	-1
O=C(OCCN1C(=O)c2cccc3c(N4CCOCC4)ccc(c23)C1=O)c1ccc(Cl)cc1	-22	-26	17	12*
O=C(CSc1cccc[n+]1[O-])c1cc2ccccc2o1	60*	27	37	2
CC(=O)C1=NN(c2ccccc2)C(c2cccs2)N1c1ccc(N(C)C)cc1 (stereo not given)	55*	6	·	0
CCOc1ccccc1N1CCN(c2ncnc3scc(-c4ccc(OC)cc4)c23)CC1	61*	3	72	0
SMILES	T cruzi repl	ARNT-TACC3 inh	AI-2 QS modul	HIF act
CCCN(C)C[C@@H]1Oc2cc(C#Cc3cccc(OC)c3)ccc2S(=O)(=O)N([C@H](C)CO)C[C@@H]1C	·	-4	·	·
CN1CCN(S(=O)(=O)c2cccc(C(=O)Nc3sc4c(c3-c3nc5ccccc5[nH]3)CCCC4)c2)CC1	58*	-1	-12	1
Cc1c(C)n(CCCN(C)C)c2ncnc(NCc3ccccc3)c12	55*	3	-7	-1
Cc1cccc(Oc2nc(-c3ccncc3)nc3ccccc23)c1	26	-5	11	0
COc1ccc(NC(=O)Cc2nnc(SCC(=O)NC3CCCCC3)n2C)cc1	4	2	2	0
c1ccc(Nc2nc(NCC3CCCO3)c3ccccc3n2)cc1 (stereo not given)	93*	·	14	0
COc1ccccc1NS(=O)(=O)c1cc(NC(=O)c2ccc(Cl)nc2)ccc1N1CCCC1	·	-9	·	·
Cc1cc(C)cc(NC(=O)c2ccc([N+](=O)[O-])o2)c1	20	-1	-110*	1
O=C(Nc1nnc(-c2ccco2)o1)c1ccc2ccccc2c1	-6	-1	17	0
O=C(c1cnn2c(C(F)(F)F)cc(-c3cccs3)nc12)N1CCN(Cc2ccccc2)CC1	75*	6	-4	-2
Cc1cccc(NC(=O)c2nc[nH]c2C(=O)NCCCCCNC(=O)OC(C)(C)C)c1	·	13	·	·
Cc1occc1C(=O)Nc1nnc(C(F)(F)F)s1	-11	-1	-4	0
O=S(=O)(c1ccc(Cl)cc1)N1CCN(Cc2ccc(O)c3ncccc23)CC1	55*	41	-34	4
CCN1CCN(c2ccc(S(=O)(=O)N3CCOCC3)cc2NC(=O)CCSC)CC1	·	-16	·	·
COc1ccccc1NC(=O)c1nc(S(=O)(=O)Cc2ccccc2)ncc1Cl	38	-8	7	634*
C[C@@H]1CN([C@H](C)CO)C(=O)c2cccc(NC(=O)C3CCCCC3)c2O[C@H]1CN(C)S(=O)(=O)c1cccs1	·	2	·	·
C=CCNc1nc(N(c2ccccc2)c2ccccc2)nc(-n2ccnc2)n1	36	-5	23	-1
CCC(=O)N1C[C@H]2[C@@H](c3ccccc31)[C@H](CO)N2Cc1ccc(F)cc1	·	-4	·	·
O=C(CSc1cccc2cccnc12)Nc1cc(C(=O)O)cc(C(=O)O)c1	1	68*	21	-6
COc1ccc(OC)c(CN2CCN(C(=O)CCNC(=O)c3ccc(Br)cc3)CC2)c1	60*	12	8	0
C[n+]1cccc2cccc([O-])c21	·	42	·	·
COc1ccc(OC)c(CN2CCN(C(=O)CNC(=O)c3ccc(C(C)(C)C)cc3)CC2)c1	·	-1	·	·
COc1cc(C=NO)nc(-c2ccccn2)c1	·	59*	·	·
CCNc1nc(Cl)nc(NNC(=O)C(C)Oc2ccccc2)n1 (stereo not given)	-10	4	4	236*
COc1ccc(Nc2nc(NCC3CCCO3)c3ccccc3n2)c(OC)c1 (stereo not given)	68*	·	8	0
COc1ccc(CCNCC(O)COc2cccc(C(C)=O)c2)cc1OC (stereo not given)	56*	-1	-1	-4
COc1cccc(-c2cnc3c(c2)C(=O)N([C@H](C)CO)C[C@H](C)[C@H](CN(C)S(=O)(=O)c2cccs2)O3)c1	·	7	·	·
